Values after ≈ are worked out from the molar mass of the structure shown.
Experiments:
[1] = molecular target: 11-beta-hydroxysteroid dehydrogenase 1 (Homo sapiens, UniProt P28845); test: Inhibition of human 11beta-HSD1 expressed in CHO-K1 cells using cortisone as substrate after 3 hrs by HTRF assay; assay type: cell-based
How it was run: (§1)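 Cells overexpressing human or mouse 11β-HSD1 incubated with cortisone plus compound for 3 h; cortisol measured by HTRF. IC50 fitted from concentration-dependent inhibition curves; means ± SEM of triplicate experiments.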

[2] = molecular target: 11-beta-hydroxysteroid dehydrogenase 1 (Mus musculus, UniProt P50172); test: Inhibition of mouse 11beta-HSD1 expressed in CHO-K1 cells using cortisone as substrate after 3 hrs by HTRF assay; assay type: cell-based; how it was run: as §1
Sequence of 11-beta-hydroxysteroid dehydrogenase 1 (Mus musculus, UniProt P50172) (P50172 whole entry): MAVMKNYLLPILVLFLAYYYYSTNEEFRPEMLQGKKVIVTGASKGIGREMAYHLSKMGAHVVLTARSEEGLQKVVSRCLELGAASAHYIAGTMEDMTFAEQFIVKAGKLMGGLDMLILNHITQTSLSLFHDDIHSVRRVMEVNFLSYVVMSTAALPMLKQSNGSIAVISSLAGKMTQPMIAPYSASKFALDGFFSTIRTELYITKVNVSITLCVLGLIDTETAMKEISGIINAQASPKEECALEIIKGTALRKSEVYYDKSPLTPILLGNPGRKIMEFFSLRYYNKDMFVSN

Mus musculus [3] = test: Ex-vivo inhibition of 11betaHSD1 in C57BL/6 mouse fat at 20 mg/kg, po after 2 hrs by ELISA; assay type: functional; settings: C57BL/6, 2 h
How it was run: (§2)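 Normal mice dosed orally (1, 5, 10 or 20 mpk); 11β-HSD1 activity in fat tissue measured ex vivo 2 h post-dose.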

[4] = Metabolic stability in rat liver microsomes assessed as compound remaining after 30 mins; assay type: ADME, Microsome; settings: read-out: Stability
How it was run: (§3)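 Human and rat liver microsomes incubated with compound for 30 min; stability reported as percent parent compound remaining.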

[5] = Metabolic stability in human liver microsomes assessed as compound remaining after 30 mins; assay type: ADME, Microsome; settings: read-out: Stability; how it was run: as §3
Mus musculus [6] = test: Ex-vivo inhibition of 11betaHSD1 in C57BL/6 mouse liver at 20 mg/kg, po after 2 hrs by ELISA; assay type: functional; settings: C57BL/6, Liver
How it was run: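 Normal mice given 20 mpk orally; liver tissue taken 2 h after dosing and 11β-HSD1 activity measured ex vivo as % inhibition relative to vehicle.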

[7] = Cmax in cynomolgus monkey at 10 mg/kg, po; assay type: ADME, organism-based, Macaca fascicularis; set-up: dose 10 mg/kg, route oral; settings: in vivo
[8] = Terminal elimination half life in Sprague-Dawley rat at 10 mg/kg, po; assay type: ADME, organism-based; set-up: dose 10 mg/kg, route oral; settings: in vivo, read-out: beta t1/2 (converted)
Cynomolgus monkey [9] = test: Ex-vivo inhibition of 11beta-HSD1 in cynomolgus monkey shoulder fat at 10 mg/kg, po after 2 hrs by ELISA; assay type: functional; settings: Macaca fascicularis
How it was run: (§4)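 Cynomolgus monkeys dosed orally at 10 mpk; 11β-HSD1 activity measured ex vivo in shoulder, inguinal and abdominal cavity fat at 2 h. Means, n = 2 monkeys per group, versus vehicle.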

[10] = molecular target: T1, 11-beta-hydroxysteroid dehydrogenase type 2 (Homo sapiens) (UniProt P80365); test: Inhibition of human 11beta-HSD2 expressed in HEK293 cells using […] as substrate at 10 uM after 24 hrs by HTRF assay; assay type: cell-based
T1 sequence (whole entry): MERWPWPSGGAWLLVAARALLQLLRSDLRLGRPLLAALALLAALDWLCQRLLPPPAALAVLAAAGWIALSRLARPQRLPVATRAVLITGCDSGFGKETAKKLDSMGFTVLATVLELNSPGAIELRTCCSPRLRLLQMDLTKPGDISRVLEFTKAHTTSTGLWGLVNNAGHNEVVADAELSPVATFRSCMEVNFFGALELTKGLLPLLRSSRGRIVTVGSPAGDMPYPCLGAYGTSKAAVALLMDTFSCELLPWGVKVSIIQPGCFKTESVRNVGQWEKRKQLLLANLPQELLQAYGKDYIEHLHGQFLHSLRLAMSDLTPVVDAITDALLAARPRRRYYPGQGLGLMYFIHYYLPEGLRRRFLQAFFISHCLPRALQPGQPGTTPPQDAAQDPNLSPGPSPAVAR

Cytochrome P450 2D6 = Cytochrome P450 2D6 (Homo sapiens, UniProt P10635); test: Inhibition of CYP2D6 incubated for 20 mins prior to substrate addition measured after 20 mins by fluorimetric assay; assay type: ADME
Sequence of Cytochrome P450 2D6 (P10635 whole entry): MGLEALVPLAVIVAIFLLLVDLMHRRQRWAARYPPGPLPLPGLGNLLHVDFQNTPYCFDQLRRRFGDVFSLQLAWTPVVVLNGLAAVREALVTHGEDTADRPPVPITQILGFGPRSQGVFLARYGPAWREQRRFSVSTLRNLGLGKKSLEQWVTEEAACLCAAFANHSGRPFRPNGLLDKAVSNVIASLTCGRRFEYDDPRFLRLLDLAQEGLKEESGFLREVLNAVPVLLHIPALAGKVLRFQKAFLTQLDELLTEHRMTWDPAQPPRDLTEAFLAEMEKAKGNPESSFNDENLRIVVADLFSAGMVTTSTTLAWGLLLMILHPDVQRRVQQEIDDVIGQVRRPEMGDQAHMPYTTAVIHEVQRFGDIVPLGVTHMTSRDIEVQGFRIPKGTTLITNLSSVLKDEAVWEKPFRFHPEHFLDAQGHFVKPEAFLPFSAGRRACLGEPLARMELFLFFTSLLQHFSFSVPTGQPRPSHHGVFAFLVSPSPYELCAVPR

Cynomolgus monkey [11] = test: Ex-vivo inhibition of 11beta-HSD1 in cynomolgus monkey abdominal fat at 10 mg/kg, po after 2 hrs by ELISA; assay type: functional; settings: Macaca fascicularis, Abdomen; how it was run: as §4
[12] = Cmax in Sprague-Dawley rat at 10 mg/kg, po; assay type: ADME, organism-based; set-up: dose 10 mg/kg, route oral; settings: in vivo
[13] = Metabolic stability in plasma at 10 uM after 30 mins; assay type: ADME, cell-free; settings: read-out: Stability
How it was run: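 Compound incubated in plasma for 30 min; stability given as percent remaining.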

Cynomolgus monkey [14] = test: Ex-vivo inhibition of 11beta-HSD1 in cynomolgus monkey inguinal fat at 10 mg/kg, po after 2 hrs by ELISA; assay type: functional; settings: Macaca fascicularis; how it was run: as §4
[15] = AUC in Sprague-Dawley rat at 10 mg/kg, po; assay type: ADME, organism-based; set-up: dose 10 mg/kg, route oral; settings: plasma
Mus musculus [16] = test: Ex-vivo inhibition of 11betaHSD1 in C57BL/6 mouse fat at 10 mg/kg, po after 2 hrs by ELISA; assay type: functional; settings: C57BL/6, 2 h; how it was run: as §2
[17] = Oral bioavailability in Sprague-Dawley rat at 10 mg/kg; assay type: ADME, organism-based; settings: in vivo
Cytochrome P450 2C9 = Cytochrome P450 2C9 (Homo sapiens, UniProt P11712); test: Inhibition of CYP2C9; assay type: ADME
Sequence of Cytochrome P450 2C9 (P11712 whole entry): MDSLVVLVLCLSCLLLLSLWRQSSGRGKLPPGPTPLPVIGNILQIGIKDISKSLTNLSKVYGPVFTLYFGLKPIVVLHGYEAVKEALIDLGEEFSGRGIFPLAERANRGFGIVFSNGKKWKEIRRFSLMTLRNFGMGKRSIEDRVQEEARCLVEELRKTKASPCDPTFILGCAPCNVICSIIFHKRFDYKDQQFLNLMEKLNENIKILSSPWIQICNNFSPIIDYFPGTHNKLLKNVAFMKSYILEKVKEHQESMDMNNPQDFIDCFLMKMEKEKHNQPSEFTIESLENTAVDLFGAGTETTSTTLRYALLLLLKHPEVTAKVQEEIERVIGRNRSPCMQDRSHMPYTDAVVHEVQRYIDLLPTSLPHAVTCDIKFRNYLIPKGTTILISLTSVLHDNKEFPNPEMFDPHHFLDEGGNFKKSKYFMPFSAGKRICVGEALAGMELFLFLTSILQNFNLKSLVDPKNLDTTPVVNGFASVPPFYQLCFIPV

Cytochrome P450 3A4 = Cytochrome P450 3A4 (Homo sapiens, UniProt P08684); test: Inhibition of CYP3A4 incubated for 20 mins prior to substrate addition measured after 20 mins by fluorimetric assay; assay type: ADME
Sequence of Cytochrome P450 3A4 (P08684 whole entry): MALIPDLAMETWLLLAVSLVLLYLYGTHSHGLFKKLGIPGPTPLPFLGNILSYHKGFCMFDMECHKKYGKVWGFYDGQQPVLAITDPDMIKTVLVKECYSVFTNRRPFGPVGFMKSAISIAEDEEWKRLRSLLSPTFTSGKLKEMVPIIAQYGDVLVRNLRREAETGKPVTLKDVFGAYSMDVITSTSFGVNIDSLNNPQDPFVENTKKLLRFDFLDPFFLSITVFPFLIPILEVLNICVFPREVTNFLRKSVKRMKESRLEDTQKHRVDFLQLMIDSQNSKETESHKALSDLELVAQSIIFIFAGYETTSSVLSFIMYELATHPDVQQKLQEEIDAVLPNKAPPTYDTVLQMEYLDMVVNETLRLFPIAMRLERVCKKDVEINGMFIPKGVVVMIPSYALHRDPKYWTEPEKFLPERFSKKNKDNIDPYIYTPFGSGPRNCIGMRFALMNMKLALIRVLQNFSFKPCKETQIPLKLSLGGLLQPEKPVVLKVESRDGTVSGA

[18] = Terminal elimination half life in cynomolgus monkey at 10 mg/kg, po; assay type: ADME, organism-based, Macaca fascicularis; set-up: dose 10 mg/kg, route oral; settings: in vivo, read-out: beta t1/2 (converted)
Cytochrome P450 2C19 = Cytochrome P450 2C19 (Homo sapiens, UniProt P33261); test: Inhibition of CYP2C19 incubated for 20 mins prior to substrate addition measured after 20 mins by fluorimetric assay; assay type: ADME
Sequence of Cytochrome P450 2C19 (P33261 whole entry): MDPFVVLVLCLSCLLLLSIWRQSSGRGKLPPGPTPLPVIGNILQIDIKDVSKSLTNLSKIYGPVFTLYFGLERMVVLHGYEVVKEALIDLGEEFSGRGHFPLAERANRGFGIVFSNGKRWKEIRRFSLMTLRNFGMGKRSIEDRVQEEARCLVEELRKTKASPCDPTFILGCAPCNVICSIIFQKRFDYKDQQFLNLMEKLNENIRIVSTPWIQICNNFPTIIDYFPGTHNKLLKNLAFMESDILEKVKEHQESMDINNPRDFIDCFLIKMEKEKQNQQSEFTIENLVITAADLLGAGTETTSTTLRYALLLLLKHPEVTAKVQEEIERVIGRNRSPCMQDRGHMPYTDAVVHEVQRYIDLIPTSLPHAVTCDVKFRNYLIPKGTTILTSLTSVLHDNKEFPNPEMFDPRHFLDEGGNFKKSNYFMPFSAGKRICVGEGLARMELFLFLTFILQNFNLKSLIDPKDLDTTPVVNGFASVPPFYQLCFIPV

[19] = Aqueous solubility of the compound; assay type: physicochemical; settings: buffer
Mus musculus [20] = test: Ex-vivo inhibition of 11betaHSD1 in C57BL/6 mouse fat at 5 mg/kg, po after 2 hrs by ELISA; assay type: functional; settings: C57BL/6, 2 h; how it was run: as §2
[21] = AUC in cynomolgus monkey at 10 mg/kg, po; assay type: ADME, organism-based, Macaca fascicularis; set-up: dose 10 mg/kg, route oral; settings: plasma
Cytochrome P450 1A2 = molecular target: T2, Cytochrome P450 1A2 (Homo sapiens, UniProt P05177); test: Inhibition of CYP1A2 incubated for 20 mins prior to substrate addition measured after 20 mins by fluorimetric assay; assay type: ADME
T2 sequence (P05177 whole entry): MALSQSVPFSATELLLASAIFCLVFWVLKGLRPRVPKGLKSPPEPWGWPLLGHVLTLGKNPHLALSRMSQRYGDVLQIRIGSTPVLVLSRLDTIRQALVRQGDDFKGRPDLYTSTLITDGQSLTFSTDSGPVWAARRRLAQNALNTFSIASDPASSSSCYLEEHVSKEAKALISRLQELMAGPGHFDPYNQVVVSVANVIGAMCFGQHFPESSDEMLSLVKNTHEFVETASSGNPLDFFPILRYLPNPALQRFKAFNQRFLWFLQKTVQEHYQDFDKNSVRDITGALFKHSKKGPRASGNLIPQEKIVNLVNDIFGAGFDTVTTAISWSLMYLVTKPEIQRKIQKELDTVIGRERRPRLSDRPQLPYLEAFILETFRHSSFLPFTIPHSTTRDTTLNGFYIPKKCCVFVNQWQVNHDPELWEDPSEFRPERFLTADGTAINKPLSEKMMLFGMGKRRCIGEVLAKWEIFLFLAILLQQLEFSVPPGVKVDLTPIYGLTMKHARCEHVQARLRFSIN

Mus musculus [22] = test: Ex-vivo inhibition of 11betaHSD1 in po dosed C57BL/6 mouse fat after 2 hrs by ELISA; assay type: functional, organism-based; how it was run: as §2
Mus musculus [23] = test: Ex-vivo inhibition of 11betaHSD1 in C57BL/6 mouse fat at 1 mg/kg, po after 2 hrs by ELISA; assay type: functional; settings: C57BL/6, 2 h; how it was run: as §2
[24] = Clearance in Sprague-Dawley rat at 10 mg/kg, po; assay type: ADME, organism-based; set-up: dose 10 mg/kg, route oral; settings: in vivo

Sequence of 11-beta-hydroxysteroid dehydrogenase 1 (Homo sapiens, UniProt P28845) (P28845 whole entry): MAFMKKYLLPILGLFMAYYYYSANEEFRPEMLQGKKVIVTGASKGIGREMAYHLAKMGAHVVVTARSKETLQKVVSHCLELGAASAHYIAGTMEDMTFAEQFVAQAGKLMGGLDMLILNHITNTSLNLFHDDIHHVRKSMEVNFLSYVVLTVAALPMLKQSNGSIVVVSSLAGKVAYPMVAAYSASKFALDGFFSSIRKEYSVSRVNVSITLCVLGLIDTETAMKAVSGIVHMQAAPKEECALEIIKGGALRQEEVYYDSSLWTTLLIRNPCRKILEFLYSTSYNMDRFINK

**Q.** Which IC50 ([1]; cho-k1) does the source give for `O=C(O)CN1CCCN(c2ccccc2)S1(=O)=O` here?
**A.** The IC50 was “Not Active”.

**Q.** Which IC50 ([1]; read-out: IC50) does the source give for `NC(=O)[C@]12CC3CC(C1)[C@@H](NC(=O)CN1CCN(c4c(Cl)cc(Cl)cc4Cl)S1(=O)=O)C(C3)C2` here?
**A.** The IC50 was 187 nM.

**Q.** What about the IC50 [2] of the same compound?
**A.** Its IC50 is 409 nM.

**Q.** Which IC50 ([1]; read-out: IC50) does the source give for `O=C(CN1CCCN(c2ccccc2)S1(=O)=O)NC12CC3CC(CC(C3)C1)C2` here?
**A.** Its IC50 is 3370 nM.

**Q.** Which results are given for `CC1CCN(c2c(Cl)cc(Cl)cc2Cl)S(=O)(=O)N1CC(=O)N[C@H]1C2CC3CC1C[C@](C(N)=O)(C3)C2` (mixture of isomers)?
**A.** inhibition in vivo at 20 mg/kg (Mus musculus [3]): 74.5%; remaining at 0.5 h [4]: 70%; IC50 ([1]; read-out: IC50): 1 nM; IC50 [2]: 70 nM; remaining at 0.5 h [5]: 94%

**Q.** For `NC(=O)[C@]12CC3CC(C1)[C@@H](NC(=O)CN1CC4(CC4)CN(c4c(Cl)cc(Cl)cc4Cl)S1(=O)=O)C(C3)C2`, which inhibition in vivo at 20 mg/kg (Mus musculus [3]) is on record?
**A.** The inhibition in vivo at 20 mg/kg was 39.6%.

**Q.** And the IC50 ([1]; read-out: IC50)?
**A.** The IC50 was 5 nM.

**Q.** And the IC50 [2]?
**A.** Its IC50 is 23 nM.

**Q.** What does the source list for `CN(CC(=O)N[C@H]1C2CC3CC1C[C@](C(N)=O)(C3)C2)S(=O)(=O)N(C)c1c(Cl)cc(Cl)cc1Cl`?
**A.** inhibition in vivo at 20 mg/kg (Mus musculus [3]): 33.3%; inhibition in vivo at 20 mg/kg (Mus musculus [6]): 57.8%; remaining at 0.5 h [4]: 7%; IC50 ([1]; read-out: IC50): 1 nM; IC50 [2]: 2 nM; remaining at 0.5 h [5]: 21%

**Q.** For `NC(=O)[C@]12CC3CC(C1)[C@@H](NC(=O)CN1CCCN(c4cccc(F)c4)S1(=O)=O)C(C3)C2`, which IC50 ([1]; read-out: IC50) is on record?
**A.** Its IC50 is 50 nM.

**Q.** And the IC50 [2]?
**A.** Its IC50 is 140 nM.

**Q.** What does the source list for `CC1CN(CC(=O)N[C@H]2C3CC4CC2C[C@](C(N)=O)(C4)C3)S(=O)(=O)N(c2c(Cl)cc(Cl)cc2Cl)C1` (mixture of isomers)?
**A.** Cmax [7]: 6400 ng/mL; half-life [8]: 3.8 h; inhibition in vivo at 10 mg/kg (Cynomolgus monkey [9]): 87%; inhibition [10]: 20%; inhibition in vivo at 20 mg/kg (Mus musculus [3]): 95.9%; INH (Cytochrome P450 2D6): > 100 µM; inhibition in vivo at 10 mg/kg (Cynomolgus monkey [11]): 81%; remaining at 0.5 h [4]: 78%; Cmax [12]: 3100 ng/mL; IC50 ([1]; read-out: IC50): 1 nM; remaining at 0.5 h, 10 µM [13]: 100%; inhibition in vivo at 10 mg/kg (Cynomolgus monkey [14]): 83%; IC50 [2]: 2 nM; AUC [15]: 15700 ng·h/mL; inhibition in vivo at 10 mg/kg (Mus musculus [16]): 90.7%; bioavailability [17]: 68.8%; INH (Cytochrome P450 2C9): > 100 µM; remaining at 0.5 h [5]: 93%; INH (Cytochrome P450 3A4): > 100 µM; half-life [18]: 3.4 h; INH (Cytochrome P450 2C19): > 100 µM; solubility [19]: 361 µM (≈ 204 µg/mL); inhibition in vivo at 5 mg/kg (Mus musculus [20]): 90.4%; AUC [21]: 35600 ng·h/mL; INH (Cytochrome P450 1A2): > 100 µM; inhibition (Mus musculus [22]): Dose-dependent effect; inhibition in vivo at 1 mg/kg (Mus musculus [23]): 76.6%; CL/F [24]: 11.7 mL/min/kg

**Q.** For `NC(=O)[C@]12CC3CC(C1)[C@@H](NC(=O)CN1CCCCN(c4c(Cl)cc(Cl)cc4Cl)S1(=O)=O)C(C3)C2`, which inhibition in vivo at 20 mg/kg (Mus musculus [3]) is on record?
**A.** The inhibition in vivo at 20 mg/kg was 59.9%.

**Q.** What about the inhibition in vivo at 20 mg/kg (Mus musculus [6]) of the same compound?
**A.** The inhibition in vivo at 20 mg/kg was 51.4%.

**Q.** What about the remaining at 0.5 h [4] of the same compound?
**A.** Its remaining at 0.5 h is 26%.

**Q.** And the IC50 ([1]; read-out: IC50)?
**A.** Its IC50 is 1 nM.

**Q.** And the IC50 [2]?
**A.** The IC50 was 1 nM.

**Q.** And the remaining at 0.5 h [5]?
**A.** The remaining at 0.5 h was 40%.

From ChEMBL document CHEMBL2034946, “Synthesis and biological evaluation of cyclic sulfamide derivatives as 11β-hydroxysteroid dehydrogenase 1 inhibitors” (ACS Med Chem Lett, 2012)
